Reference: ChEMBL document CHEMBL4007402 (J Med Chem, 2017)

What was measured:
J82 = assay: Growth inhibition of human J82 cells after 72 hrs by CellTiter-Glo or CCK-8 assay; type: functional; conditions: J82, 72 h
[1] = AUC (0 to infinity) in Sprague-Dawley rat at 10 mg/kg, po up to 24 hrs; type: ADME, organism-based; set-up: dose 10 mg/kg, time infinity, route oral; conditions: in vivo
Procedure, shortened: (§1)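 Sprague Dawley rats given a single i.v. dose of 1 mg/kg or an oral dose of 10 mg/kg. Plasma AUC(0-t), AUC(0-∞), MRT(0-t), T1/2, Tmax and Cmax were derived and reported as mean±SD.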

[2] = target: Tyrosine-protein kinase ABL1 (Homo sapiens) (UniProt P00519); assay: Inhibition of recombinant TEL-fused ABL (unknown origin) expressed in mouse BAF3 cells assessed as growth inhibition after 72 hrs by CellTiter-Glo or CCK-8 assay; type: cell-based
Tyrosine-protein kinase ABL1 (Homo sapiens), sequence (P00519 whole entry, the tested form may be a part): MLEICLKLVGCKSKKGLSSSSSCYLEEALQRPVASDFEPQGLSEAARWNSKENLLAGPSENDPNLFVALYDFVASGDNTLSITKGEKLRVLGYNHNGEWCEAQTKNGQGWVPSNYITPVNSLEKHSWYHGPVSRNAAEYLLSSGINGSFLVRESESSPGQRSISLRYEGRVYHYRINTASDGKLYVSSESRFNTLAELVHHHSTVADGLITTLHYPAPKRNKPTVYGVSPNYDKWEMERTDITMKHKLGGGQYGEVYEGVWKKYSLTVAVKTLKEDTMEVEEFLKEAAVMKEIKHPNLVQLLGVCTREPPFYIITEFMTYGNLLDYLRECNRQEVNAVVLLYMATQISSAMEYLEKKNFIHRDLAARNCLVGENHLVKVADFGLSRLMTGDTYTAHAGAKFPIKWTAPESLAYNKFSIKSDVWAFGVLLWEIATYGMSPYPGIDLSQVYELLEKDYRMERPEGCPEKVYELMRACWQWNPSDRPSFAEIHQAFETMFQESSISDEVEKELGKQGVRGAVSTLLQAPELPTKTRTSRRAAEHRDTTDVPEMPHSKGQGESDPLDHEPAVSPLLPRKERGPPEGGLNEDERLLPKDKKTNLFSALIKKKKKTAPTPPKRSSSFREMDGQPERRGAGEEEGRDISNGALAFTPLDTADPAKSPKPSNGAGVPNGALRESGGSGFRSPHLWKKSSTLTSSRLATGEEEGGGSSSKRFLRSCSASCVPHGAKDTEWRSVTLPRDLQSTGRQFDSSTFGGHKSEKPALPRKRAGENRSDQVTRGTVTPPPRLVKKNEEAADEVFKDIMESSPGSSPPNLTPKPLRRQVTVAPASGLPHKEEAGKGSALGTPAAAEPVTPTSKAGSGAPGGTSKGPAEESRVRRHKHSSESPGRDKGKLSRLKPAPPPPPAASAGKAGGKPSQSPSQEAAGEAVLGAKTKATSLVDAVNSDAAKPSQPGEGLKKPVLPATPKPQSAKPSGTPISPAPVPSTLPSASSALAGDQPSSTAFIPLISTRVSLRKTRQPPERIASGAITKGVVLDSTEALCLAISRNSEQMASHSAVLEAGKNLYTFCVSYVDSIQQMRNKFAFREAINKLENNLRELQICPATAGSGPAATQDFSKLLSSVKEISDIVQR
Procedure, shortened: (§2)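 Isogenic murine BaF3 cells transformed with TEL-fused kinases, whose proliferation depends on the fused kinase, were used. Parental BaF3 cells served as the general selectivity counter-screen. The anti-proliferative read-out was reported as GI50.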

[3] = target: Mitogen-activated protein kinase 14 (Homo sapiens, UniProt Q16539); assay: Inhibition of full-length recombinant human GST-tagged p38alpha expressed in Escherichia coli by Z'-LYTE assay
Mitogen-activated protein kinase 14, sequence (Q16539 whole entry): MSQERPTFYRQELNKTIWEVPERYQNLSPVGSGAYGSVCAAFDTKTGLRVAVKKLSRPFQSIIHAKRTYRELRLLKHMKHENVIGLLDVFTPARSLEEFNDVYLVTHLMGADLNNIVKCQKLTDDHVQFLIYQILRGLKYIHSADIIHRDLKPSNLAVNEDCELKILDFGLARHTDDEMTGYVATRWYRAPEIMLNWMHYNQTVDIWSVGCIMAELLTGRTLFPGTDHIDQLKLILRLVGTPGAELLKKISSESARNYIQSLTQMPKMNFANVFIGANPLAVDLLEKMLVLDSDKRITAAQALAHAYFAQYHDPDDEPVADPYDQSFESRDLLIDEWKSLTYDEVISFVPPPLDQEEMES

[4] = Half-life in Sprague-Dawley rat at 1 mg/kg, iv; type: ADME, organism-based; conditions: in vivo; procedure, shortened: as §1
[5] = target: T1, Tyrosine-protein kinase JAK3 (Homo sapiens) (UniProt P52333); assay: Inhibition of recombinant TEL-fused JAK3 (unknown origin) expressed in mouse BAF3 cells assessed as growth inhibition after 72 hrs by CellTiter-Glo or CCK-8 assay; type: cell-based; procedure, shortened: as §2
T1 sequence (whole entry): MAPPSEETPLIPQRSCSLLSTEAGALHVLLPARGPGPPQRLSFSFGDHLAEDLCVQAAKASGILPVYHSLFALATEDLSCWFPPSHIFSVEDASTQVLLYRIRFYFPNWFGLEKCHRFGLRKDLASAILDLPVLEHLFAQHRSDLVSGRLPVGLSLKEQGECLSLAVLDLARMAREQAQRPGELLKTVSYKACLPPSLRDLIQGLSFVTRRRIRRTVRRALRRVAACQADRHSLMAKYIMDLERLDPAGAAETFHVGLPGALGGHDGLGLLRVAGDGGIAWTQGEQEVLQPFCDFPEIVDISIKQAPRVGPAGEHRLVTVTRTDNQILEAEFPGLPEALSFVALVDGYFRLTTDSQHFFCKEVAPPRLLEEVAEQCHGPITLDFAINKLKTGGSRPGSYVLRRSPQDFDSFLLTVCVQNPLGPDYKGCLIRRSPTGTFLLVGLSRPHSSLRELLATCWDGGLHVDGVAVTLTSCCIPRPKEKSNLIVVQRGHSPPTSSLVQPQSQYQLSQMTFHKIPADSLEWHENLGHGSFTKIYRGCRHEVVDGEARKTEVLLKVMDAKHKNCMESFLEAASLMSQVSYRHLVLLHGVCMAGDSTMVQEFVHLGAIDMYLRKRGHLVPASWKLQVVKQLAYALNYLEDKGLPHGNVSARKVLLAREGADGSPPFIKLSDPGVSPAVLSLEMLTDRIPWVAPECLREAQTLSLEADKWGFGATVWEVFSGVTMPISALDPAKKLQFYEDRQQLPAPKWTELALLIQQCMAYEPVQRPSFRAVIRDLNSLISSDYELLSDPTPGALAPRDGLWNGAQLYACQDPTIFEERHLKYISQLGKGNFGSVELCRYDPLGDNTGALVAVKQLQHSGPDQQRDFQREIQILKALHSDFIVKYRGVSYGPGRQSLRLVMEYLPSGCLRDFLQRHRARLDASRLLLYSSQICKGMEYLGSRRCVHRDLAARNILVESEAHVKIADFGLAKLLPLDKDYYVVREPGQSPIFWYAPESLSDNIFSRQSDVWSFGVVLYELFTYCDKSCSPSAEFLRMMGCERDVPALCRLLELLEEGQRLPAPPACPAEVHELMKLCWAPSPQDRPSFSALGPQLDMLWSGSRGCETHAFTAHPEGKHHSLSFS

[6] = Cmax in Sprague-Dawley rat at 1 mg/kg, iv up to 8 hrs; type: ADME, organism-based; set-up: dose 1 mg/kg, route intravenous; conditions: in vivo; procedure, shortened: as §1
[7] = AUC (0 to infinity) in Sprague-Dawley rat at 1 mg/kg, iv up to 8 hrs; type: ADME, organism-based; set-up: dose 1 mg/kg, route intravenous, time infinity; conditions: in vivo; procedure, shortened: as §1
[8] = Growth inhibition of mouse BAF3 cells after 72 hrs by CellTiter-Glo or CCK-8 assay; type: cell-based; procedure, shortened: as §2
[9] = target: Tyrosine-protein kinase ABL1 (Homo sapiens) (UniProt P00519); assay: Binding affinity to human phosphorylated ABL1 (229 to 512 amino acid residues) expressed in mammalian expression system assessed as percent control number at 1 uM by KINOMEscan assay
Procedure, shortened: (§3)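 KINOMEscan competition binding panel of 468 kinases, with the compound tested at 1 µM. Binding is expressed as percent of control relative to DMSO.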

EJ = assay: Growth inhibition of human EJ cells after 72 hrs by CellTiter-Glo or CCK-8 assay; type: functional
[10] = target: Epidermal growth factor receptor (Homo sapiens) (UniProt P00533); assay: Inhibition of recombinant TEL-fused EGFR (unknown origin) expressed in mouse BAF3 cells assessed as growth inhibition after 72 hrs by CellTiter-Glo or CCK-8 assay; type: cell-based; procedure, shortened: as §2
Epidermal growth factor receptor (Homo sapiens), sequence (P00533 whole entry, the tested form may be a part): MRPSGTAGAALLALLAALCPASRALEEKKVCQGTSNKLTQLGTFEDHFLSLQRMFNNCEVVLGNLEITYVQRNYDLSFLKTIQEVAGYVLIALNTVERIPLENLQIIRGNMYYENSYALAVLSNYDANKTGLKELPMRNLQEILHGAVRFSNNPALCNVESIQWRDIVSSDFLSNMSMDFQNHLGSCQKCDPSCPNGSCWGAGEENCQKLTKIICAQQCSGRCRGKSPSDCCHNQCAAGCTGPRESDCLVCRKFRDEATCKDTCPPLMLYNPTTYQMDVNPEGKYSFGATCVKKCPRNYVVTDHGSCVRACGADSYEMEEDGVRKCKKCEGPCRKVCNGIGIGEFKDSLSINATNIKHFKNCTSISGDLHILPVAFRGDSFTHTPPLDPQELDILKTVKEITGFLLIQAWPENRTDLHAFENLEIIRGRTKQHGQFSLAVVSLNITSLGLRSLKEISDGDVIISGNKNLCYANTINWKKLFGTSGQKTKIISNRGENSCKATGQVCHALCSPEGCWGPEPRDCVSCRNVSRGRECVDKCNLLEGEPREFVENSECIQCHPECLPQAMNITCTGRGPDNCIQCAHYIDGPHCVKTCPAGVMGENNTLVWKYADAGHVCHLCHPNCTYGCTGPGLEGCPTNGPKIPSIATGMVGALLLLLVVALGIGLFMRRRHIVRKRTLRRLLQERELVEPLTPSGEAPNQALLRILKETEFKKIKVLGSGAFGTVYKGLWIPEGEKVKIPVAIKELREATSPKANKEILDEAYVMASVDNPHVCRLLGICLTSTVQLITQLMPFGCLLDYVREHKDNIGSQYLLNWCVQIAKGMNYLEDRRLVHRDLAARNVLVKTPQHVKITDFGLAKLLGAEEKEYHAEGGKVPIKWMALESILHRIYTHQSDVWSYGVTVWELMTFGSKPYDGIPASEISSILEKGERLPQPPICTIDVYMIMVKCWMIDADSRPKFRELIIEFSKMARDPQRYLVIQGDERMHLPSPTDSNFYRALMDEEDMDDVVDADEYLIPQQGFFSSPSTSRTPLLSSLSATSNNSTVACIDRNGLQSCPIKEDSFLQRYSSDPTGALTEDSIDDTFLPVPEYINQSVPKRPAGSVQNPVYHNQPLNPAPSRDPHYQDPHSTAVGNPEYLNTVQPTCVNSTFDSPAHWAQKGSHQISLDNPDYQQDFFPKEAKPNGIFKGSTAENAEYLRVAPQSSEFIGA

[11] = target: Tyrosine-protein kinase ABL1 (Homo sapiens) (UniProt P00519); assay: Inhibition of human nonphosphorylated ABL1 (229 to 512 amino acid residues) expressed in mammalian expression system assessed as remaining activity at 1 uM by KINOMEscan assay relative to control; procedure, shortened: as §3
[12] = Mean residence time (0 to t) in Sprague-Dawley rat at 10 mg/kg, po; type: ADME, organism-based; conditions: in vivo; procedure, shortened: as §1
[13] = Growth inhibition of human bladder cancer cells after 72 hrs by CellTiter-Glo or CCK-8 assay; type: functional; conditions: Bladder cancer cell
[14] = AUC (0 to t) in Sprague-Dawley rat at 1 mg/kg, iv up to 8 hrs; type: ADME, organism-based; set-up: time < 8 hr, dose 1 mg/kg, route intravenous; conditions: in vivo; procedure, shortened: as §1
[15] = target: Platelet-derived growth factor receptor alpha (Homo sapiens) (UniProt P16234); assay: Inhibition of recombinant TEL-fused PDGFR-alpha (unknown origin) expressed in mouse BAF3 cells assessed as growth inhibition after 72 hrs by CellTiter-Glo or CCK-8 assay; type: cell-based; procedure, shortened: as §2
Platelet-derived growth factor receptor alpha (Homo sapiens), sequence (P16234 whole entry, the tested form may be a part): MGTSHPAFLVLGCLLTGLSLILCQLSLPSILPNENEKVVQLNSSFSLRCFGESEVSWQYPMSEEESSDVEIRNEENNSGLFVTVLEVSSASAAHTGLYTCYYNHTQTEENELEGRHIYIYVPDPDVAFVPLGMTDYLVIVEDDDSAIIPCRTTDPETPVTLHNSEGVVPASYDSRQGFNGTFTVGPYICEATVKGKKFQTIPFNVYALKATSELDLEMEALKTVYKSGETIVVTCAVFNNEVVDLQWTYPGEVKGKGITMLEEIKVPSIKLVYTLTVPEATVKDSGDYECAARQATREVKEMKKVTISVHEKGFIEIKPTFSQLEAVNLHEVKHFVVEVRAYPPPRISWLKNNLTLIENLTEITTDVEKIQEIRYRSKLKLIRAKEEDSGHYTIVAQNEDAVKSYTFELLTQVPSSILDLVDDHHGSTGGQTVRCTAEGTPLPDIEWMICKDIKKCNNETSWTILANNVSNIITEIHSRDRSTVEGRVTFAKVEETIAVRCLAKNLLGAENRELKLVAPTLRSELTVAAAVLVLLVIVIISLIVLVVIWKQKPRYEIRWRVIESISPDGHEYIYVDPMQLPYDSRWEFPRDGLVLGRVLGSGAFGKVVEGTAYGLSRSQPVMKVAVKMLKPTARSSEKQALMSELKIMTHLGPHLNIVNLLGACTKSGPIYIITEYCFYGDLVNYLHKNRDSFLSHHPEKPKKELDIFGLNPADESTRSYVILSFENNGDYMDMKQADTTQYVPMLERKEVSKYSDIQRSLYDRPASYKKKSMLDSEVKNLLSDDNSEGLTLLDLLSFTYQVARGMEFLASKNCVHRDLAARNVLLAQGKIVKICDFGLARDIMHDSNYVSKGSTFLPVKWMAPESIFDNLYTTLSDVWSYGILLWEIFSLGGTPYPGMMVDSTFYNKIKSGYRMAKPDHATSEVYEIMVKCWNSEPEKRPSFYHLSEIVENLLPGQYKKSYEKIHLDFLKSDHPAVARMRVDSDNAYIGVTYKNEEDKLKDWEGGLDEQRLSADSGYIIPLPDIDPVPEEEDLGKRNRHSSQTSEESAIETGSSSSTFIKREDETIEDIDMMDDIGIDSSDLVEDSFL

CWR22R = assay: Growth inhibition of human 22Rv1 cells after 72 hrs by CellTiter-Glo or CCK-8 assay; type: functional; conditions: 22Rv1, 72 h
[16] = Mean residence time (0 to t) in Sprague-Dawley rat at 1 mg/kg, iv; type: ADME, organism-based; conditions: in vivo; procedure, shortened: as §1
[17] = target: Platelet-derived growth factor receptor beta (Homo sapiens) (UniProt P09619); assay: Inhibition of recombinant TEL-fused PDGFR-beta (unknown origin) expressed in mouse BAF3 cells assessed as growth inhibition after 72 hrs by CellTiter-Glo or CCK-8 assay; type: cell-based; procedure, shortened: as §2
Platelet-derived growth factor receptor beta (Homo sapiens), sequence (P09619 whole entry, the tested form may be a part): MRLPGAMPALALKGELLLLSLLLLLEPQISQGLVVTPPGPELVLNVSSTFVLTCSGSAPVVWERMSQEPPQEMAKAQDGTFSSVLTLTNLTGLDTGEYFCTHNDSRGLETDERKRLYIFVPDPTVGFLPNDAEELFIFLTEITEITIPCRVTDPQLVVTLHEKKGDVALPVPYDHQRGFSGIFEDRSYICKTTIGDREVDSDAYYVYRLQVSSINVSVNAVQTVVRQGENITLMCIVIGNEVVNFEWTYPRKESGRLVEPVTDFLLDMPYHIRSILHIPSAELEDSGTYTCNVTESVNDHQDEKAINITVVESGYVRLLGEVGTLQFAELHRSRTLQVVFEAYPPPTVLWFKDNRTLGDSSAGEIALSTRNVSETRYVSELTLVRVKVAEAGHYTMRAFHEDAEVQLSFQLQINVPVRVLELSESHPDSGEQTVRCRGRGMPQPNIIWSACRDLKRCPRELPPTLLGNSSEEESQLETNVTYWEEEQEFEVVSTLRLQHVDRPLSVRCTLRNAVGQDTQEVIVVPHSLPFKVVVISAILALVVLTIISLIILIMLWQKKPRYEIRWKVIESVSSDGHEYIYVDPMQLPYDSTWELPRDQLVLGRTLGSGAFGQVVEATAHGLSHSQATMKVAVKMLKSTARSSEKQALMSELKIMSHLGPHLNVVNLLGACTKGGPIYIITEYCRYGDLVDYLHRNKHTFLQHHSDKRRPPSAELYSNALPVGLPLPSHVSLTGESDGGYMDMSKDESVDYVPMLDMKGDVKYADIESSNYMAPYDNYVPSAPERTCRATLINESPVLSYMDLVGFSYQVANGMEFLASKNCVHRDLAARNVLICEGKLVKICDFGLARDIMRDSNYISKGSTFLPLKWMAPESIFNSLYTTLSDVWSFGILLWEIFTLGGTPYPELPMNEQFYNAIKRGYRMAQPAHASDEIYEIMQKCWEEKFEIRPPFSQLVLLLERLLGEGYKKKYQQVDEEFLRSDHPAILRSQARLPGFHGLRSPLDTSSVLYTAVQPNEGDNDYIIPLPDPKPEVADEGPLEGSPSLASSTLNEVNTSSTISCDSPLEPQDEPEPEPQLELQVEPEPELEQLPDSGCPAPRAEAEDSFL

ACHN = assay: Growth inhibition of human ACHN cells after 72 hrs by CellTiter-Glo or CCK-8 assay; type: functional
A498 = assay: Growth inhibition of human A498 cells after 72 hrs by CellTiter-Glo or CCK-8 assay; type: functional; conditions: A498, 72 h
[18] = target: Mast/stem cell growth factor receptor Kit (Homo sapiens) (UniProt P10721); assay: Inhibition of recombinant TEL-fused c-KIT (unknown origin) expressed in mouse BAF3 cells assessed as growth inhibition after 72 hrs by CellTiter-Glo or CCK-8 assay; type: cell-based; procedure, shortened: as §2

For `C=CC(=O)Nc1cc(Nc2ncc(C(=O)Nc3cc(NC(=O)c4cc(OC)c(OC)c(OC)c4)ccc3C)c(NC)n2)ccc1C`, the GI50 (J82) was 5.78 µM, the AUC(0-inf) [1] was 27.6 ng·h/mL and the GI50 [2] was 2.56 µM. The IC50 [3] was 0.106 µM, the half-life [4] was 48 min and the GI50 [5] was greater than 10 µM. For the same compound, the Cmax [6] was 13600 ng/mL, the AUC(0-inf) [7] was 1390 ng·h/mL and the GI50 at 72 h [8] was greater than 10 µM. It also gave an Activity [9] of 6.5%, a GI50 (EJ) greater than 10 µM and a GI50 [10] greater than 10 µM. The Activity [11] was 0.7%, the MRT last [12] was 166 min and the GI50 [13] was 8.87 µM. The AUC(0-t) at 8 h [14] was 1390 ng·h/mL, the GI50 [15] was 0.67 µM and the GI50 (CWR22R) was 3.45 µM. The MRT last [16] was 13.4 min, the GI50 [17] was 0.91 µM and the GI50 (ACHN) was 4.93 µM. It also gave a GI50 (A498) greater than 10 µM and a GI50 [18] of 2.01 µM.
